Test results reported in ChEMBL document CHEMBL4265975, “Synthesis, biological evaluation and molecular modeling of a novel series of fused 1,2,3-triazoles as potential anti-coronavirus agents” (Bioorg Med Chem Lett, 2018).

Key:
Human coronavirus 229E = experiment: Antiviral activity against Human coronavirus 229E infected in HEL cells assessed as reduction in virus-induced pathogenicity after 3 days by microscopic method; format: functional, organism-based; details: 72 h
Human alphaherpesvirus 2 = experiment: Antiviral activity against Human herpesvirus 2 strain G infected in human HEL cells assessed as inhibition of virus-induced cytopathic effect after 3 days by microscopic method; format: functional, organism-based; details: Human alphaherpesvirus 2, strain G, 72 h
[1] = Selectivity index, ratio of MCC for HEL cells to EC50 for Herpes simplex virus 2 strain G infected in HEL cells; format: toxicity, cell-based; details: human, read-out: Selectivity Index
Method in brief: (§1)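 SI is MCC divided by EC50. […] MCC was measured in parallel on HEL cells seeded at 5 x 10^3 cells/well, as the lowest concentration causing microscopically visible alteration of cell morphology. The top concentration tested was 100 µM.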

Human adenovirus 2 = experiment: Antiviral activity against Human adenovirus 2 infected in human HEL cells assessed as inhibition of virus-induced cytopathic effect after 3 days by microscopic method; format: functional, organism-based; details: Human mastadenovirus C, 72 h
Method in brief: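 HEL cells were infected with adenovirus 2 for 2 h. Residual virus was then removed and the cells were incubated with medium containing graded compound concentrations for 3 days at 37°C. Virus-induced cytopathogenicity was scored microscopically.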

[2] = Selectivity index, ratio of MCC for HEL cells to EC50 for Vaccinia virus infected in HEL cells; format: toxicity, cell-based; details: human, read-out: Selectivity Index; method in brief: as §1
[3] = Cytotoxicity against HEL cells assessed as alteration in cell morphology after 3 days by microscopic method; format: cell-based; details: human
Method in brief: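 HEL cells were seeded at 5 x 10^3 cells/well and exposed to graded compound concentrations, up to 100 μM, in parallel with the antiviral assay. Cell morphology was examined by light microscopy. MCC is the minimum concentration causing a microscopically detectable alteration of normal cell morphology.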

[4] = Selectivity index, ratio of MCC for HEL cells to EC50 for acyclovir-resistant TK-defecient Herpes simplex virus 1 KOS infected in HEL cells; format: toxicity, cell-based; details: human, read-out: Selectivity Index; method in brief: as §1
[5] = Selectivity index, ratio of MCC for HEL cells to EC50 for Human adenovirus 2 infected in HEL cells; format: toxicity, cell-based; details: read-out: Selectivity Index; method in brief: as §1
Vaccinia virus = experiment: Antiviral activity against Vaccinia virus infected in human HEL cells assessed as inhibition of virus-induced cytopathic effect after 3 days by microscopic method; format: functional, organism-based; details: Orthopoxvirus vaccinia, 72 h
[6] = Selectivity index, ratio of MCC for HEL cells to EC50 for Human coronavirus 229E infected in HEL cells; format: toxicity, cell-based; details: read-out: Selectivity Index; method in brief: as §1
Human alphaherpesvirus 1 [7] = experiment: Antiviral activity against Herpes simplex virus 1 KOS infected in human HEL cells assessed as inhibition of virus-induced cytopathic effect after 3 days by microscopic method; format: functional, organism-based; details: Human alphaherpesvirus 1, KOS, 72 h
Human alphaherpesvirus 1 [8] = experiment: Antiviral activity against acyclovir-resistant TK-defecient Herpes simplex virus 1 KOS infected in human HEL cells assessed as inhibition of virus-induced cytopathic effect after 3 days by microscopic method; format: functional, organism-based; details: Human alphaherpesvirus 1, KOS, 72 h
[9] = Selectivity index, ratio of MCC for HEL cells to EC50 for Herpes simplex virus 1 KOS infected in HEL cells; format: toxicity, cell-based; details: human, read-out: Selectivity Index; method in brief: as §1

SMILES	EC50 (Human coronavirus 229E) [µM]	EC50 (Human alphaherpesvirus 2) [µM]	selectivity ratio [1]	EC50 (Human adenovirus 2) [µM]	selectivity ratio [2]	MCC at 72 h [3] [µM]	selectivity ratio [4]	selectivity ratio [5]	EC50 (Vaccinia virus) [µM]	selectivity ratio [6]	EC50 (Human alphaherpesvirus 1 [7]) [µM]	EC50 (Human alphaherpesvirus 1 [8]) [µM]	selectivity ratio [9]
CCCCCCn1nnc2c1CCN(c1ccc(C(F)(F)F)cc1)C2	> 100	> 100	> 8	> 100	> 8	> 100	> 8	> 8	> 100	> 8	> 100	> 100	> 8
CCOC(=O)C1(Cc2ccccc2)CN(c2ccccc2)Cc2nnn(Cc3cccc(F)c3)c21 (configuration not stated)	> 100	> 100	> 8	> 100	> 8	≥ 100	> 8	> 8	> 100	> 8	> 100	> 100	> 8
CCOC(=O)C1(Cc2ccccc2)CN(c2ccccc2)Cc2nnn(Cc3ccc(OC)cc3)c21 (configuration not stated)	> 100	> 100	> 8	> 100	> 8	> 100	> 8	> 8	> 100	> 8	> 100	> 100	> 8
Fc1ccc(Cn2nnc3c2CCN(c2ccc(C(F)(F)F)cc2)C3)cc1	> 100	> 100	> 8	> 100	> 8	100	> 8	> 8	> 100	> 8	> 100	> 100	> 8
CCCCCCn1nnc2c1CCN(c1ccc(F)cc1)C2	> 100	> 100	> 8	> 100	> 8	> 100	> 8	> 8	> 100	> 8	> 100	> 100	> 8
CCOC(=O)C1(Cc2ccccc2)CN(c2ccccc2)Cc2nnn(Cc3ccccc3)c21 (configuration not stated)	> 100	> 100	> 8	> 100	> 8	≥ 20	> 8	> 8	> 100	> 8	> 100	> 100	> 8
CCOC(=O)C1(Cc2ccccc2)CN(c2ccccc2)Cc2nnn(Cc3ccc(F)cc3)c21 (configuration not stated)	8.95	> 100	> 8	> 100	> 8	≥ 100	> 8	> 8	> 100	> 8	> 100	> 100	> 8
Fc1cccc(Cn2nnc3c2CCN(c2ccc(C(F)(F)F)cc2)C3)c1	12	> 100	> 8	> 100	> 8	100	> 8	> 8	> 100	> 8	> 100	> 100	> 8
CCOC(=O)C1(Cc2ccccc2)CN(c2ccccc2)Cc2nnn(Cc3cc(OC)c(OC)c(OC)c3)c21 (configuration not stated)	> 100	> 100	> 8	> 100	> 8	≥ 100	> 8	> 8	> 100	> 8	> 100	> 100	> 8
